Like-named read-outs stand apart in the source and are kept apart here.
Assays:
[1] = system: rats; settings: ref Freitas et al., 2016; cited from earlier work
[2] = system: C57BL/6J mice; β2 and α6 WT and KO mice; experiment: Formalin test; format: in vivo
[3] = system: C57BL/6J mice; β2 WT and KO mice; experiment: Locomotor activity; format: in vivo
Outline: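 Saline or test compound was given s.c. 15 min before mice entered photocell cages with two banks of eight beams. Beam interruptions were counted over 30 min. β2 WT and KO mice (8/group) received 0.5 mg/kg. For repeated dosing, mice (12/group) received saline or 0.01, 0.1, 0.5 or 1 mg/kg daily for 5 days, had 2 days without injection, and were challenged on day 8.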

[4] = system: C57BL/6J mice; experiment: Hot-plate test; format: in vivo; settings: 0.5 mg/kg s.c., 5-120 min
Outline: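 Hot plate held at 55.0 °C, with mice confined in a 10 cm glass cylinder. Two control latencies were taken at least 10 min apart. Latency was scored at a jump or at licking of the front or hind paws. Mice (n=6/group) received saline or test compound 0.5 mg/kg s.c. and were tested at 5, 10, 15, 30, 60 and 120 min. %MPE = ((test−control)/(40−control)) × 100.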

[5] = system: ICR mice; experiment: Hot-plate test; format: in vivo
Outline: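 Hot plate at 55.0 °C, mouse confined in a 10 cm glass cylinder. Two control latencies taken ≥10 min apart; endpoint is a jump or paw lick. ICR mice (6/group) given test compound s.c. (0.001–0.5 mg/kg) or saline and tested 5–120 min post-dose. %MPE = (test−control)/(40−control)×100.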

[6] = biological target: low sensitivity α4(3)β2(2) nAChR (Homo sapiens, UniProt P17787+P43681); experiment: Two-electrode voltage clamp in Xenopus oocytes, LS α4β2; format: cell-based
low sensitivity α4(3)β2(2) nAChR, sequence (P17787 26-502): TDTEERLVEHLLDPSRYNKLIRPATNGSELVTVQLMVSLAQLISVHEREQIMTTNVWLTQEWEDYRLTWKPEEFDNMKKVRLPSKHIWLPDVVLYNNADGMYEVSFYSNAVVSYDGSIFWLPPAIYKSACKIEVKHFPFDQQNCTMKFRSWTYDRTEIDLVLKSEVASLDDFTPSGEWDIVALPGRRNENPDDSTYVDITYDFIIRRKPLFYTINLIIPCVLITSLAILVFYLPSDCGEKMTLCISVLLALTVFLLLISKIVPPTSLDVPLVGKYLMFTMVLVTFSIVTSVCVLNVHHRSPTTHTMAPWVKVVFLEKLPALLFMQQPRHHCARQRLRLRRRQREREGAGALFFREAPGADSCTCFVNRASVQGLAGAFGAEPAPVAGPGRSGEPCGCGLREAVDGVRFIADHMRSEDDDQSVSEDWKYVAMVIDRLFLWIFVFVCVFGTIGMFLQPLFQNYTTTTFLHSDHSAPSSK
low sensitivity α4(3)β2(2) nAChR, sequence (P43681 29-627 limits assumed): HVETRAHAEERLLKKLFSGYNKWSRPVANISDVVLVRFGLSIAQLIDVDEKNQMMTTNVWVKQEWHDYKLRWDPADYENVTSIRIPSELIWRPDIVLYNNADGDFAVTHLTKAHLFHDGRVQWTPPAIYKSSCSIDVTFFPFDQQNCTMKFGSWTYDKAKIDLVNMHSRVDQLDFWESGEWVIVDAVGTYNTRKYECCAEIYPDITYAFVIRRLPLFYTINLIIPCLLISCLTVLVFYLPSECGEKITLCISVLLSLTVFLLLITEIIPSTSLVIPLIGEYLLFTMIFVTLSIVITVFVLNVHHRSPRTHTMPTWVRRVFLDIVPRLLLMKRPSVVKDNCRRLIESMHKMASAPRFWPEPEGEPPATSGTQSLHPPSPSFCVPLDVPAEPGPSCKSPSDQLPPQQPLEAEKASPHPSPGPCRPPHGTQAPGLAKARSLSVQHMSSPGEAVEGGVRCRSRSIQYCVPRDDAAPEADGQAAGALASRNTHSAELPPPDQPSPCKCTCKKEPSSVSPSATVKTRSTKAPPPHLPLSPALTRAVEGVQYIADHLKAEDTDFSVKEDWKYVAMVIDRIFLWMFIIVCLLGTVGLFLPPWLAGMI
low sensitivity α4(3)β2(2) nAChR, sequence (P43681 29-627 limits assumed): as above
Outline: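 LS α4β2 nAChR (human, cRNA in Xenopus oocytes) clamped at −60 mV, 24°C, with Ringer's (pH 7.2, 1 μM atropine) at 2 ml/min. Varying test compound concentrations applied for 12 s, then 181 s washout. Peak currents and net charge normalized to same-cell 100 μM ACh controls, then adjusted to ACh maximum determined separately; at least four oocytes.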

[7] = biological target: β3α4β2α6β2 nAChR (Homo sapiens, UniProt P17787+P43681+Q15825); experiment: Two-electrode voltage clamp in Xenopus oocytes, α6-containing concatemer; format: cell-based
β3α4β2α6β2 nAChR, sequence (P43681 29-627 limits assumed): as above
β3α4β2α6β2 nAChR, sequence (P17787 26-502): as the sequence (P17787 26-502) above
β3α4β2α6β2 nAChR, sequence (Q15825 26-494): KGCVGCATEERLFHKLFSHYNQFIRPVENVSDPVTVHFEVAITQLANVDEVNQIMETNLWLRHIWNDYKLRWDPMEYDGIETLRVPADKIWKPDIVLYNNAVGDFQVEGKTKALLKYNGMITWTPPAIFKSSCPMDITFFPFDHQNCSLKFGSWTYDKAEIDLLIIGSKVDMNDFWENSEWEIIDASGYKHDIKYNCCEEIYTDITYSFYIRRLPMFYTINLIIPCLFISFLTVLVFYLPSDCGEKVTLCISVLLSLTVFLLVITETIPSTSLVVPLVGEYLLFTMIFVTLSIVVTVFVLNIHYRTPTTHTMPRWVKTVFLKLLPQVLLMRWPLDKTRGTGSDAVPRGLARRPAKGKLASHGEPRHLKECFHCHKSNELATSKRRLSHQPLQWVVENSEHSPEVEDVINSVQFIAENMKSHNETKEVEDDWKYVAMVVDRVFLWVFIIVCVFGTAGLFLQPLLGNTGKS
β3α4β2α6β2 nAChR, sequence (P17787 26-502): as the sequence (P17787 26-502) above
Outline: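 α6-containing receptor expressed in Xenopus oocytes as a five-subunit human β3α4β2α6β2 concatemer cRNA. Voltage clamp at −60 mV, 24°C, in Ringer's (pH 7.2, 1 μM atropine). Test compound applied 12 s at varying concentrations, 181 s washout. Peak current and net charge referenced to same-cell 30 μM ACh controls and rescaled to ACh maximum from other experiments; ≥4 oocytes.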

[8] = system: ICR mice; experiment: Tail-flick test; format: in vivo
Outline: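 ICR mice (6/group) injected s.c. with test compound (0.001, 0.01, 0.1, 0.5 mg/kg) or saline; tail-flick latency tested at 5, 10, 15, 30, 60 and 120 min. Pre-treatment control latency 2–4 sec; 10 sec cutoff. %MPE = (test−control)/(10−control)×100.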

[9] = system: C57BL/6J mice; experiment: Tail-flick test; format: in vivo; settings: 0.5 mg/kg s.c., 5-120 min
Outline: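 Tail-flick test. A control latency (2–4 sec) was measured for each mouse before dosing, with a 10 sec maximum. Mice (n=6/group) received saline or test compound 0.5 mg/kg s.c. and were tested at 5, 10, 15, 30, 60 and 120 min. %MPE = ((test−control)/(10−control)) × 100.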

[10] = C57BL/6J mice, 0.5 mg/kg s.c., pretreatment 5, 15, 30, 60 min
[11] = α6 WT and KO mice, 0.5 mg/kg s.c., 15 min pretreatment
[12] = β2 WT mice, 0.5 mg/kg s.c., 15 min pretreatment
[13] = 0.001 mg/kg s.c., 5 min after injection
[14] = 0.001 mg/kg s.c., 10 min after injection
[15] = 0.001 mg/kg s.c., 15 min after injection
[16] = 0.001 mg/kg s.c., 30 min after injection
[17] = 0.001 mg/kg s.c., 60 min after injection
[18] = 0.001 mg/kg s.c., 120 min after injection
[19] = 0.01 mg/kg s.c., 5 min after injection
[20] = 0.01 mg/kg s.c., 10 min after injection
[21] = 0.01 mg/kg s.c., 15 min after injection
[22] = 0.01 mg/kg s.c., 30 min after injection
[23] = 0.01 mg/kg s.c., 60 min after injection
[24] = 0.01 mg/kg s.c., 120 min after injection
[25] = 0.1 mg/kg s.c., 5 min after injection
[26] = 0.1 mg/kg s.c., 10 min after injection
[27] = 0.1 mg/kg s.c., 15 min after injection
[28] = 0.1 mg/kg s.c., 30 min after injection
[29] = 0.1 mg/kg s.c., 60 min after injection
[30] = 0.1 mg/kg s.c., 120 min after injection
[31] = 0.5 mg/kg s.c., 5 min after injection
[32] = 0.5 mg/kg s.c., 10 min after injection
[33] = 0.5 mg/kg s.c., 15 min after injection
[34] = 0.5 mg/kg s.c., 30 min after injection
[35] = 0.5 mg/kg s.c., 60 min after injection
[36] = 0.5 mg/kg s.c., 120 min after injection
[37] = α4(3)β2(2), normalized to the maximum ACh responses
[38] = β3α4β2α6β2, normalized to the maximum ACh responses

Ic1cncc(OC[C@@H]2CCN2)c1 [5IA, 5-Iodo-A-85380]
Intracranial self-stimulation (ICSS) (in words) [1]: dose-dependently produced facilitated intracranial self-stimulation (ICSS)
Paw licking, formalin test phase I, time course (in words) [2, 10]: significant effects of 5IA treatment at 5, 15, 30, and 60 min in phase I
Paw licking, formalin test phase II, time course (in words) [2, 10]: significant differences observed at only 5 and 15 minutes
Paw licking, formalin test, dose-response (in words) ([2]; C57BL/6J mice, 0.01, 0.1, 0.5 mg/kg s.c., 15 min pretreatment, vs vehicle): significant attenuation of paw licking responses at 0.1 and 0.5 mg/kg
Paw licking, formalin test phase I (in words) [2, 11]: completely blocked the paw licking behavior in both α6 WT and KO mice in phase I
Paw licking, formalin test phase II (in words) [2, 11]: only partially inhibited it in phase II
Paw licking, formalin test phase I (in words) [2, 12]: significantly attenuated paw licking time in phase I
Paw licking, formalin test phase II (in words) [2, 12]: partially decreased paw licking time in phase II
Locomotion after repeated injection, low dose (in words) ([3]; C57BL/6J mice, 0.01 mg/kg s.c. for 5 days, vs vehicle): stimulant effects on locomotion at days 3 and 5
Locomotion after repeated injection, higher doses (in words) ([3]; C57BL/6J mice, 0.5 and 1 mg/kg s.c. for 5 days, days 1 and 2, vs vehicle): depressive effects at higher doses (0.5 and 1 mg/kg)
Tolerance to locomotor depressant effects (in words) ([3]; C57BL/6J mice, repeated injection of higher doses): Tolerance to the depressant effects of higher doses of 5IA developed progressively after day 2
Attenuation of locomotion in β2 WT vs KO mice (in words) ([3]; β2 WT and KO mice, 0.5 mg/kg s.c.): this effect was only observed in β2 WT mice and not in β2 KO mice
Effect on acute thermal antinociception, hot plate test (in words) [4]: no significant effect of 5IA on acute thermal antinociception in the hot plate or tail-flick test
Antinociceptive response, hot-plate test [5, 13]: 8 ± 3 % MPE
Antinociceptive response, hot-plate test [5, 14]: 10 ± 3 % MPE
Antinociceptive response, hot-plate test [5, 15]: 10 ± 5 % MPE
Antinociceptive response, hot-plate test [5, 16]: 4 ± 3 % MPE
Antinociceptive response, hot-plate test [5, 17]: 8 ± 5 % MPE
Antinociceptive response, hot-plate test [5, 18]: 11 ± 5 % MPE
Antinociceptive response, hot-plate test [5, 19]: 9 ± 3 % MPE
Antinociceptive response, hot-plate test [5, 20]: 7 ± 3 % MPE
Antinociceptive response, hot-plate test [5, 21]: 7 ± 3 % MPE
Antinociceptive response, hot-plate test [5, 22]: 5 ± 3 % MPE
Antinociceptive response, hot-plate test [5, 23]: 13 ± 6 % MPE
Antinociceptive response, hot-plate test [5, 24]: 5 ± 3 % MPE
Antinociceptive response, hot-plate test [5, 25]: 7 ± 2 % MPE
Antinociceptive response, hot-plate test [5, 26]: 6 ± 3 % MPE
Antinociceptive response, hot-plate test [5, 27]: 3 ± 2 % MPE
Antinociceptive response, hot-plate test [5, 28]: 0 ± 0 % MPE
Antinociceptive response, hot-plate test [5, 29]: 8 ± 4 % MPE
Antinociceptive response, hot-plate test [5, 30]: 14 ± 6 % MPE
Antinociceptive response, hot-plate test [5, 31]: 17 ± 5 % MPE
Antinociceptive response, hot-plate test [5, 32]: 11 ± 8 % MPE
Antinociceptive response, hot-plate test [5, 33]: 18 ± 9 % MPE
Antinociceptive response, hot-plate test [5, 34]: 10 ± 6 % MPE
Antinociceptive response, hot-plate test [5, 35]: 11 ± 7 % MPE
Antinociceptive response, hot-plate test [5, 36]: 11 ± 4 % MPE
Effect on acute thermal antinociception, hot plate test (in words) ([5]; 0.001-0.5 mg/kg s.c., 5-120 min): no significant effect of 5IA on acute thermal antinociception in the hot plate test
Efficacy (in words) ([6]; low sensitivity α4(3)β2(2)): very low efficacy
EC50 ([6]; read-out: Net Charge EC50, α4(3)β2(2)): 25 ± 14 nM
EC50 ([6]; read-out: Peak Currents EC50, α4(3)β2(2)): 37 ± 6.3 nM
Net Charge Imax [6, 37]: 0.22 ± 0.04
Peak Currents Imax [6, 37]: 0.22 ± 0.1
EC50 ([7]; read-out: Net Charge EC50, β3α4β2α6β2): 19 ± 0.4 nM
EC50 ([7]; read-out: Peak Currents EC50, β3α4β2α6β2): 11 ± 0.01 nM
Efficacy (in words) ([7]; α6-containing subtypes): intermediate efficacy
Net Charge Imax [7, 38]: 0.76 ± 0.01
Peak Currents Imax [7, 38]: 0.78 ± 0.1
Antinociceptive response, tail-flick test [8, 13]: 2 ± 2 % MPE
Antinociceptive response, tail-flick test [8, 14]: 3 ± 1 % MPE
Antinociceptive response, tail-flick test [8, 15]: 3 ± 2 % MPE
Antinociceptive response, tail-flick test [8, 16]: 0 ± 0 % MPE
Antinociceptive response, tail-flick test [8, 17]: 1 ± 1 % MPE
Antinociceptive response, tail-flick test [8, 18]: 4 ± 2 % MPE
Antinociceptive response, tail-flick test [8, 19]: 1 ± 1 % MPE
Antinociceptive response, tail-flick test [8, 20]: 2 ± 1 % MPE
Antinociceptive response, tail-flick test [8, 21]: 2 ± 1 % MPE
Antinociceptive response, tail-flick test [8, 22]: 2 ± 2 % MPE
Antinociceptive response, tail-flick test [8, 23]: 1 ± 1 % MPE
Antinociceptive response, tail-flick test [8, 24]: 1 ± 1 % MPE
Antinociceptive response, tail-flick test [8, 25]: 0 ± 0 % MPE
Antinociceptive response, tail-flick test [8, 26]: 3 ± 1 % MPE
Antinociceptive response, tail-flick test [8, 27]: 3 ± 1 % MPE
Antinociceptive response, tail-flick test [8, 28]: 6 ± 4 % MPE
Antinociceptive response, tail-flick test [8, 29]: 3 ± 2 % MPE
Antinociceptive response, tail-flick test [8, 30]: 5 ± 2 % MPE
Antinociceptive response, tail-flick test [8, 31]: 10 ± 4 % MPE
Antinociceptive response, tail-flick test [8, 32]: 4 ± 3 % MPE
Antinociceptive response, tail-flick test [8, 33]: 11 ± 4 % MPE
Antinociceptive response, tail-flick test [8, 34]: 7 ± 4 % MPE
Antinociceptive response, tail-flick test [8, 35]: 6 ± 3 % MPE
Antinociceptive response, tail-flick test [8, 36]: 7 ± 3 % MPE
Effect on acute thermal antinociception, tail-flick test (in words) ([8]; 0.001-0.5 mg/kg s.c., 5-120 min, Dunnett's post hoc): no significant effects of dose at any of the observed time points
Effect on acute thermal antinociception, tail-flick test (in words) [9]: no significant effect of 5IA on acute thermal antinociception in the hot plate or tail-flick test
